According to ChEMBL document CHEMBL4014306, “Pyrazolopyrimidines as Potent Stimulators for Transient Receptor Potential Canonical 3/6/7 Channels” (J Med Chem, 2017):
The source made the active and inactive calls. No cut-off for these calls is given here.

Assays:
Assay type in all cases: cell-based
[1] = Selectivity ratio of EC50 for mouse TRPC6 expressed in HEK293 cells co-expressing Gq11-PLCbeta fused M5 receptor assessed as increase in intracellular calcium level to EC50 for human TRPC3 expressed in HEK293 cells assessed as induction of membrane depolarization in presence of 0.5 mM Ca2+
[2] = target: T1, Short transient receptor potential channel 7 (Homo sapiens) (UniProt Q9HCX4); assay: Agonist activity at human TRPC7 expressed in HEK293 cells assessed as increase in membrane depolarization measured for 2.5 mins in presence of 2 mM Ca2+ by FLIPR membrane potential dye-based fluorescence assay
T1 sequence (whole entry): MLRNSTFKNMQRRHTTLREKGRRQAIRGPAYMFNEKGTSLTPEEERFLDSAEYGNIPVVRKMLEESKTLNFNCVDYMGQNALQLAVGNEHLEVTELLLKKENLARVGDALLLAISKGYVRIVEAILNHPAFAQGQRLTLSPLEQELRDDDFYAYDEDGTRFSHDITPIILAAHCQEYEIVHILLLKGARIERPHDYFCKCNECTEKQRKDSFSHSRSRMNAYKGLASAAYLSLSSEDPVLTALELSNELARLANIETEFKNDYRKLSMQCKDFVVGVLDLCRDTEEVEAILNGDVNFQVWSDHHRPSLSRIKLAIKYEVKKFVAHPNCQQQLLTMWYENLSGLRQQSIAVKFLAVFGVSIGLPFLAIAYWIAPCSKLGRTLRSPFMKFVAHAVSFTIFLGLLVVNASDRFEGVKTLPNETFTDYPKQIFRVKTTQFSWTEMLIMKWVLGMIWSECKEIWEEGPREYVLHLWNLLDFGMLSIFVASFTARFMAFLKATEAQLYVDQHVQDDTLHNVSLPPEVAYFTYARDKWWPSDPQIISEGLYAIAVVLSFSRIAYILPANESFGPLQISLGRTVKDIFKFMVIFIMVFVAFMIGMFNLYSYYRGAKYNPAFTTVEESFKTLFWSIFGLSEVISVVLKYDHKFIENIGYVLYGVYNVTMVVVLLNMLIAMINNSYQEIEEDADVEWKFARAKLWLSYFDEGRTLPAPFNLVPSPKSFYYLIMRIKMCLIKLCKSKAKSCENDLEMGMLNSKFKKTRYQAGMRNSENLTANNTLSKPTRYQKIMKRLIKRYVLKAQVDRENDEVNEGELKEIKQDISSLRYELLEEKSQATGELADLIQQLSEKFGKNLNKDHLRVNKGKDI

[3] = target: T2, Short transient receptor potential channel 3 (Homo sapiens) (UniProt Q13507); assay: Agonist activity at human TRPC3 expressed in HEK293 cells assessed as increase in intracellular calcium level measured for 2.5 mins by Fluo-8-AM dye based fluorescence assay
T2 sequence (whole entry): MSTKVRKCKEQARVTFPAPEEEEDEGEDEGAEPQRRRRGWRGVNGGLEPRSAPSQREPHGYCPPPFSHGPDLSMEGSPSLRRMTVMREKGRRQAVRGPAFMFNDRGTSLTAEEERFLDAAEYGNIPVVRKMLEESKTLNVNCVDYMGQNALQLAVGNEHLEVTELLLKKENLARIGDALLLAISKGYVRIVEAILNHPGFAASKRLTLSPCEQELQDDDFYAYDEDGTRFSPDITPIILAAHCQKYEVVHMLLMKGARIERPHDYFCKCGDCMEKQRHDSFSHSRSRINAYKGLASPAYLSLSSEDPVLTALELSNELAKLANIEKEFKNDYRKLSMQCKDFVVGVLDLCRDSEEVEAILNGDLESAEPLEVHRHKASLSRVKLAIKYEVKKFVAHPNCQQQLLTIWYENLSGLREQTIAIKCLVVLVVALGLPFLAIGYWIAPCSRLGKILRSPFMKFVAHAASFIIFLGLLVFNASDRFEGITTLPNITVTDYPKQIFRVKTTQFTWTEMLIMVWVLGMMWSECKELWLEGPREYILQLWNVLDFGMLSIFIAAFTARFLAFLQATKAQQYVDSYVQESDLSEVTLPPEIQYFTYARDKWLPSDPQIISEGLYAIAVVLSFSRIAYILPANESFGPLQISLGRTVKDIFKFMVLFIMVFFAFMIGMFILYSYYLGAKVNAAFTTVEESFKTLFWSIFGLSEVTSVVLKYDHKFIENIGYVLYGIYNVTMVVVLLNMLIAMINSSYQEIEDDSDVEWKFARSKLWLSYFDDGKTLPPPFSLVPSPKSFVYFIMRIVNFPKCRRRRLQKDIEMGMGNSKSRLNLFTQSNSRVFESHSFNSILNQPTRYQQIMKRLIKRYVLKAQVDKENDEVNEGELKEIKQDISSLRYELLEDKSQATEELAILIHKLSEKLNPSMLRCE
Outline: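 HEK293 cells stably expressing human TRPC3, run on a FlexStation at 32 °C. Loaded with FMP dye, or Fluo-type Ca2+ dye with 2 mM probenecid. Extracellular NaCl/HEPES saline, pH 7.4, with 2 mM Ca2+ (standard) or 0.5 mM Ca2+. Read as F/F0. In 0.5 mM Ca2+, FMP EC50 from a Hill fit, n = 6.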

[4] = target: T1, Short transient receptor potential channel 7 (Homo sapiens); assay: Antagonist activity at human TRPC7 receptor expressed in HEK293 cells assessed as channel desensitization up to 30 uM in presence of 0.1 mM Ca2+ by whole cell patch-clamp method
Outline: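 Whole-cell clamp of TRPC6/M5 or TRPC7 HEK293 cells with 0.1 mM Ca2+ bath and 400 nM free Ca2+ pipette. Ramps +100 to −100 mV every 1 s. Increasing concentrations given consecutively by perfusion (TRPC6 highest 20–100 μM; TRPC7 up to 30 μM). Currents at positive and negative potentials followed for desensitization.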

[5] = target: T3, Short transient receptor potential channel 7 (Homo sapiens, UniProt Q9HCX4); assay: (§1) Agonist activity at human TRPC7 receptor expressed in HEK293 cells assessed as induction of channel current in presence of 0.1 mM Ca2+ by whole cell patch-clamp method
T3 sequence (Q9HCX4 whole entry): T1 sequence (whole entry)
Outline: (§2)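 Whole-cell voltage clamp on doxycycline-induced stable HEK293 TRPC7 cells. Pipette (mM): 110 CsCl, 10 HEPES, 10 BAPTA, 1 MgCl2, 4.77 CaCl2 (400 nM free Ca2+), pH 7.2. Bath has 0.1 mM CaCl2, and compound is perfused in bath at increasing concentrations. Ramps run from +100 to −100 mV (100 ms) every 1 s from a 0 mV hold.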

[6] = target: T1, Short transient receptor potential channel 7 (Homo sapiens); assay: as §1; outline: as §2

Row | SMILES | Ratio EC50 [1] | Activity [2] | Activity [3] | inhibition [4] | EC50 [5] [µM] | Activity [6]
1 | CCOC(=O)N1CCC(c2cc(O)n3nc(C)c(-c4ccc(C(F)(F)F)cc4)c3n2)CC1 | > 70 |  |  |  |  | 
2 | CCOC(=O)N1CCC(c2cc(O)n3nc(C)c(-c4ccc(F)cc4)c3n2)CC1 |  | Active | inactive | Active | 1.13 | Dose-dependent effect
